bCat nuc transl: beta-catenin nuclear translocation modulation. nuclear translocation activity, % at 5 µM. actives 0.3% (n = 190,000). HeLa beta-catenin nuclear translocation, immunofluorescence imaging. AID 1665;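 active = nuclear translocation activity above 50% at 5 µM, with a well cell count of 50 or more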;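 also: per-cell ratio of nuclear to cytoplasmic median beta-catenin stain intensity; plate controls were DMSO negative control for no effect and GSK-3 inhibitor IX positive control for full effect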
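Technique: fluorescence imaging of beta-catenin antibody stain plus DAPI / Material: human HeLa cell line / Incubation: compound treatment 24 h, 37°C, 5% CO2 / Read-out basis: % activation of per-cell nuclear versus cytoplasmic median beta-catenin signal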
Autophagy HCS: alters autophagy in cells; calls only at 10 µM (by protocol); MEF GFP-LC3 puncta imaging; test concentration mostly 10 µM; actives 0.98% (n = 190,000);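 active = percentage of spot-positive cells more than 3 SD above its plate mean, without a fluorescence outlier flag or 80% toxicity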;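 also: spot-positive cell cutoff set from DMSO-treated cells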
Ins promoter up: MIN6 insulin promoter up-regulation; MIN6 insulin promoter-GFP reporter, high-content imaging; stronger effect = higher value; z-score at 5 µM; actives 0.3% (n = 190,000);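 active = z-score above 3 at 5 µM with at least 500 cells counted in the well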
MT stabilizer: microtubule stabilization, imaging screen. HeLa tubulin immunostaining HCS, 24 h; share of cells brighter than vehicle mean+2SD. % tubulin-high responders, % at 10 µM. actives 0.83% (n = 200,000);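 active = plate Z-score above 3 for both tubulin-high and condensed-nucleus cell shares, with cell loss under 80%, at 10 µM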;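 also: anti alpha tubulin signal scored within the nucleus-defined area of each cell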
Numbers without * were called inactive; i = inactive; · = not tested or not shown; + = active, no number. The list is not random: actives were taken first. Their share in the collection is about 1.9%.

SMILES	bCat nuc transl	Autophagy HCS	Ins promoter up	MT stabilizer
CCOc1cc(/C=N/NC(N)=S)cc(Br)c1OCc1ccccc1C	-2	+	0	1
COC(=O)N/N=C(\CCC(=O)O)c1cccs1	-1	·	0.13	·
O=C(Nc1ccc(Cl)cn1)c1ccccc1F	3	i	1.1	17
Cc1cccc(C)c1OCCNC(=O)C(=O)NCc1ccco1	59*	i	-0.12	11
Cc1cccc(Nc2nc(-c3ccc4c(c3)OCCO4)cs2)c1	-1	i	·	18*
COc1ccc(-c2nc(SCC(=O)Nc3nccs3)c(-c3ccc(Cl)cc3)[nH]2)cc1	0	i	-0.64	15*
O=C(CCc1nnc(CCCc2ccccc2)o1)NC(C1CC1)C1CC1	0	i	·	0
CCN1C(=O)/C(=C/c2ccc(N3CCCC3)cc2)NC1=S	-2	+	16*	2
OC1CCN(c2c3c(nc4cc(-c5cccc(F)c5)nn24)CCCC3)CC1	7	i	-0.52	3
COc1cc(CC(=O)NCc2ccc3c(c2)OCO3)cc(OC)c1OC	·	i	0.56	1
CC(C)c1ccc(/C=C(\c2nc3ccccc3[nH]2)S(=O)(=O)c2ccccc2)cc1	27	i	-2.9	27*
CC(C)N(Cc1nc(-c2ccccc2)no1)C(=O)C(C)(C)C	0	+	-1.2	4
COc1ccc(NC(=O)COC(=O)c2ccc(S(=O)(=O)N(C)c3ccccc3OC)cc2)c(OC)c1	0	i	0.48	18*
CO/N=C/C(=N\Nc1ccc(C)cc1)C(=O)c1ccc(OC)cc1	·	+	-1.7	53*
Cc1cc(C)n(-c2nc3ccccc3c(=O)n2OCC(=O)N(C)C)n1	3	i	0.62	2
CC1CC(C)CN(Cc2nc(N)nc(Nc3ccc4ccccc4c3)n2)C1 (stereo not drawn)	40	i	-2	46*
CCN(Cc1cc2ccccc2[nH]c1=O)C(=O)C1CCCCC1	1	i	0.5	2
O=[N+]([O-])c1ccc(Cl)cc1N1CCCCC1	0	+	-0.26	2
C=CCn1c(Oc2cccc(C)c2)nc2c1c(=O)n(C)c(=O)n2C	1	i	·	1
COC(=O)c1ccc(Nc2cc(C)nc3ccc(C)cc23)cc1	62*	·	-1.1	·
CCn1c2ccccc2c2cc(Nc3cc(C)nc4ncnn34)ccc21	94*	i	·	10
CC(C)(C)c1ccc(CSc2nnc(-c3ccccn3)n2Cc2ccco2)cc1	-1	i	·	1
Cc1ccccc1C(=O)N1CCc2ccccc2C1	1	i	4*	4
Cc1onc(-c2ccccc2)c1C(=O)Nc1nc2c(s1)CCCC2	0	i	·	19*
Cc1ccc2sc(NNC(=O)c3cc(-c4cccs4)nc4ccccc34)nc2c1C	-1	i	-0.13	4
SMILES	bCat nuc transl	Autophagy HCS	Ins promoter up	MT stabilizer
CCN(CC)c1ccc(NC(=O)c2cccc(F)c2)c(C)c1	26	i	-0.87	37*
COc1ccc(/C=N/OCC(=O)N2CCCC2)c(OC)c1	-4	i	-0.41	7
C=CCN(C(=O)C1=NN(C2CCS(=O)(=O)C2)C(=O)CC1)c1nc(-c2ccc([N+](=O)[O-])cc2)cs1 (stereo not drawn)	-1	+	-0.12	2
Cc1ccc(-n2cc(-c3ccccc3)c3c(N4CCOCC4)ncnc32)cc1	0	+	-1.4	2
COC1CCCN(C(=O)c2ccc(OC3CCN(CCc4ccccc4)CC3)cc2)C1 (stereo not drawn)	-1	i	0.97	3
C=CCn1c(=NC(=O)c2cc(-c3cccs3)nc3ccccc23)sc2cc(S(N)(=O)=O)ccc21	0	i	9*	3
Cc1ccc(C(=O)/C=C\C(=O)c2ccc(C)cc2)cc1	-1	+	0.45	2
Cn1cc(Br)c(C(=O)NC(=S)Nc2ccc(S(N)(=O)=O)cc2)n1	-3	+	-0.06	10
Cc1ccc(C2=N/C(=C/c3cccs3)C(=O)N2Nc2ccccc2)cc1	1	i	-0.08	1
C=CCOc1ccc(/C=N/O)cc1Cl	·	i	0.36	6
CN(C)c1ccc(/C=C/c2ccc3ccccc3n2)cc1	-5	·	7.3*	·
COc1ccc(C(=O)c2ccc(OC)c(OC)c2)cc1OC	·	i	·	4
CCC(=O)c1ccc(OCC(O)CN(C)C2CCCCC2)cc1 (stereo not drawn)	·	i	·	3
CSc1ccccc1C(=O)N1CCc2ccccc2C1	-1	+	-0.03	2
Cc1ccccc1NC(=S)N(Cc1ccco1)C(C)c1ccccn1 (stereo not drawn)	-2	i	0.16	3
O=C(Cc1cccs1)Nc1cccc(-c2nnc(-c3ccco3)o2)c1	1	i	-0.46	2
Cc1ccc(S(=O)(=O)N2CCN(S(=O)(=O)c3ccccc3)C2)cc1	·	i	-0.36	2
COc1ccc(C(=O)Nn2cnnc2)cc1OC	1	·	4.4*	·
COC(=O)[C@@H](NC(=O)Nc1cccc(Br)c1)C(C)C	0	i	-0.81	2
Cc1nn(-c2ccc(F)cc2)c(N)c1C1(O)C(=O)Nc2ccccc21 (stereo not drawn)	0	i	0.28	4
Cn1cc(C2N3CC4(C)CN2CC(C)(C3)C4=O)c2ccccc21 (stereo not drawn)	1	i	-0.02	4
Cc1cccc(N2CCN(C(=O)c3ccc(Cl)c(S(=O)(=O)NCc4ccco4)c3)CC2)c1C	1	i	-0.63	42*
CCc1nc(SCC(=O)c2c[nH]c3ccccc23)n[nH]1	0	i	-0.04	2
Cc1ccc(OCCC(=O)O)cc1	-2	·	0.33	·
COc1ccccc1NC(=O)c1nc[nH]c1C(=O)Nc1ccccc1OC	6	i	0.05	31*
SMILES	bCat nuc transl	Autophagy HCS	Ins promoter up	MT stabilizer
C=CCN(c1ccccc1)S(=O)(=O)c1cccc(C(=O)OCC(=O)NC2CC2)c1	2	+	-0.1	3
CCOC(=O)C(=Cc1ccc(Br)cc1)C(=O)OCC	0	·	-1.3	·
CC(C)n1cc(/C=N\NC(=O)c2cc3c(ccc4ccccc43)o2)c2ccccc21	-2	i	-0.2	8
COc1cccc(C2=CC(c3ccc(N(C)C)cc3)n3ncnc3N2)c1 (stereo not drawn)	·	i	·	3
Cc1nc(N)ncc1Sc1ccccc1	0	·	·	·
COc1ccc(C(=O)c2ccc(OC)c(N)c2)cc1N	·	+	0.7	34*
Cc1nn(-c2ccc([N+](=O)[O-])cc2)c2c1C(c1cccc(Br)c1)N1C(=N2)C(=O)Nc2ccccc21 (stereo not drawn)	0	+	-0.41	2
CCN1c2ccccc2NC2C1C(C(C)=O)C(=O)N2c1ccc(Cl)cc1 (stereo not drawn)	-3	+	·	3
Cc1cc(C)cc(NC2=NC3(CCCCC3)N=C(N)N2)c1	9	i	0.17	47*
